Bioassay records as filed in PubChem BioAssay.
Most compounds without a hit are left out; they make up all but 3.8% or so of the library.
DENV2 CPE: protects cells from dengue virus 2 cytopathic effect; CPE inhibition, % at 9.99 µM; 1.7% of 350,000 active; DENV2-infected cells, cytopathic effect rescue, plate reader; in the data active means CPE inhibition above about 20%, passing the limit was not always enough; tested in BHK-21 cells;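 further: 0% = median of neutral control wells and 100% = median of positive control wells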
Xi reactivation: X-chromosome reactivation activator; AID 743238; XiGFP mouse fibroblasts, % GFP-positive cells imaging, 3 d; cells co-treated with 5-aza-dC sensitizer; scaled so ellipticine positive control = 100%; 0.055% of 360,000 active; activation, % at 7.58 µM;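 active means mean normalized replicate activation at least 10% and every replicate at or above 10%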;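 further: 0% = median of on-plate neutral control wells and 100% = ellipticine 6 µM median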
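Material: SV40-immortalized XiGFP fibroblast cells, line 68-5-11 | Buffer or medium: DMEM containing 5-aza-dC | Dosing: One concentration, pinned | Times: 3 d treatment, 15 min room-temperature fixation | Controls: Ellipticine 6 µM positive control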
FN deposit inh: fibronectin deposition inhibition; AH1F fibroblasts, Alexa488-fibronectin deposition fluorescence, overnight; inhibition, % at 12.6 µM; 0.086% of 350,000 active;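 active means mean inhibition across replicates of 30% or more, regardless of how many single replicates reach that level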;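 further: positive control wells lacked labelled fibronectin entirely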
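Schedule: 1 h cell adhesion before compound, then overnight fibronectin incubation; test system: AH1F fibroblast monolayer depositing Alexa488-labelled fibronectin into matrix; quantity: 10000 AH1F cells per well; probe or stimulus: fluorescent fibronectin at 24 nM final; signal: fluorescence, ex 485 nm, em 525 nm; evaluation: percent inhibition as loss of matrix-bound fibronectin fluorescence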
FGF22 binding: FGF22 (human) thermal shift binding | Q9HCT0 | recombinant FGF22 thermal shift, SYPRO orange fluorescence; percent of sucrose octasulfate shift, DMSO zero | activity (Tm shift, normalised), % at 9.99 µM | 1.5% of 340,000 active;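 active means mean Tm shift, scaled 0 neutral to 100 positive control, at about 1.3% or above, every replicate too, limit read from the data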
Target sequence (Q9HCT0 whole entry, looked up): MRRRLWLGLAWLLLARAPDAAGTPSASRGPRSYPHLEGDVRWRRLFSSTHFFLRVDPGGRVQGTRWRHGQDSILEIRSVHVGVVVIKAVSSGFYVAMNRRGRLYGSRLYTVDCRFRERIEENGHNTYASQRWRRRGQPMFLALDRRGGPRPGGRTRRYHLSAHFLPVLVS
ARNT TACC3 PPI: disrupts binding between human ARNT and TACC3. AID 623870. 0.66% of 390,000 active. AlphaScreen His-ARNT PAS-B/GST-TACC3 binding, luminescence; TACC3 fragment carries E629A point mutation. inhibition, % at 9.99 µM;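 active means mean inhibition of replicates at least 50% and at least half of replicates each reaching 50%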;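 further: 0% = complete ARNT plus TACC3 wells and 100% = ARNT alone without TACC3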
SIRT5 inh: inhibitors of human sirtuin-5 desuccinylase | Q9NXA8 | Purified SirT5, succinyl-peptide AMC, trypsin-coupled fluorescence | inhibition, % at 15 µM | 1.1% of 330,000 active | AID 652115; in the data active means inhibition above about 15%
Target sequence (Q9NXA8 whole entry, looked up): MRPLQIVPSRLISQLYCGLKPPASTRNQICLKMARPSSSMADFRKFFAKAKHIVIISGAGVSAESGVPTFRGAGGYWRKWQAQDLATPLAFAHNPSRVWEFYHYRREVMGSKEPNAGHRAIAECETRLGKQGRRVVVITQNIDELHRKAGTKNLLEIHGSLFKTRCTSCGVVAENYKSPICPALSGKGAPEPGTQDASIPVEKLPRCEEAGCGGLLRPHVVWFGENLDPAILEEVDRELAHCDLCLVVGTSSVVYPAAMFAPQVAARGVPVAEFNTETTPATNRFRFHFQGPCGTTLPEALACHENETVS
Active calls of the source: *.

How did COc1ccc2c3c(n(C)c2c1)[C@@H](CO)N(Cc1ccccc1)CC31CCN(C)CC1 do in these assays?
DENV2 CPE: 56*; Xi reactivation: 0; FGF22 binding: 0

What do the screens show for `O=C1CN(S(=O)(=O)c2cccc(F)c2)C[C@@H]2[C@@H](c3ccc(C4=CCCC4)cc3)[C@H](CO)N12`?
DENV2 CPE: -4; Xi reactivation: 0; FN deposit inh: 3; FGF22 binding: 0; SIRT5 inh: 0

Results for Cc1ccc(SC2=C(Sc3ccc(C)cc3)C(=O)c3ccccc3C2=O)cc1 ?
DENV2 CPE: -1; Xi reactivation: 0; FN deposit inh: 1; FGF22 binding: 0; ARNT TACC3 PPI: -1; SIRT5 inh: -6

Results for O=C(Nc1ccc(OC(F)(F)C(F)F)c(NC(=O)c2ccc(F)cc2)c1)c1ccc(F)cc1 ?
FN deposit inh: -1; ARNT TACC3 PPI: -3

What do the screens show for `CCC(=O)N/C(N)=N/c1nc(C)c2cc(C)c(C)cc2n1`?
DENV2 CPE: -5; Xi reactivation: 0; FN deposit inh: -2; FGF22 binding: 0; SIRT5 inh: 18*

How did CNC(=S)N1CCN(CCNC2=CC(=O)CC(C)(C)C2)CC1 do in these assays?
DENV2 CPE: inconclusive; Xi reactivation: 0; FN deposit inh: 1; FGF22 binding: 0; ARNT TACC3 PPI: -3

How did CCOC(=O)C1=C(C)NC(SCc2cc(=O)[nH][nH]2)=C(C#N)C1c1cccs1 (stereo not given) do in these assays?
DENV2 CPE: 11; FGF22 binding: 1; ARNT TACC3 PPI: 15; SIRT5 inh: 20*

Results for C[C@H](CO)N1C[C@H](C)[C@H](CN(C)S(=O)(=O)c2cccs2)Oc2ccc(NC(=O)Nc3ccccc3)cc2CC1=O ?
DENV2 CPE: -6; Xi reactivation: 0; FGF22 binding: -1; ARNT TACC3 PPI: 6; SIRT5 inh: -4

What do the screens show for `Cc1ccc(NC(=O)CN2C(=O)S/C(=C/c3ccc(-c4cccc(C(=O)O)c4)o3)C2=O)cc1`?
DENV2 CPE: 6; Xi reactivation: 0; FN deposit inh: 4; FGF22 binding: 43*; ARNT TACC3 PPI: -2; SIRT5 inh: -1

What do the screens show for `CCC(=O)Nc1ccc2c(c1)OC[C@H](C)N(C(=O)c1ccccc1F)C[C@H](C)[C@@H](OC)CN(C)C2=O`?
DENV2 CPE: 22*; Xi reactivation: 1; FN deposit inh: 4; FGF22 binding: 0; ARNT TACC3 PPI: -7; SIRT5 inh: -2

What do the screens show for `C[C@@H]1CN([C@@H](C)CO)C(=O)Cc2cc(NS(=O)(=O)c3ccc(F)cc3)ccc2O[C@@H]1CN(C)CC1CCCCC1`?
DENV2 CPE: 17; Xi reactivation: -1; FGF22 binding: 0; ARNT TACC3 PPI: 8; SIRT5 inh: 14

Results for O=C(C[C@@H]1CC[C@@H]2[C@H](COC[C@H](O)CN2C(=O)c2ccc3c(c2)OCO3)O1)NCCN1CCCC1 ?
DENV2 CPE: 31*; Xi reactivation: 0; FN deposit inh: -5; FGF22 binding: 0; SIRT5 inh: 2

Results for CC1CCCCC12NC(=O)N(CC(=O)NCc1cccs1)C2=O (stereo not given) ?
DENV2 CPE: 29*; Xi reactivation: 0; FN deposit inh: -7; FGF22 binding: 0

How did CC(C)NC(=O)N(C)C[C@@H]1Oc2ccc(NS(C)(=O)=O)cc2CC(=O)N(C)C[C@H]1C do in these assays?
Xi reactivation: 0; FN deposit inh: 1

Results for C[C@H]1CN([C@@H](C)CO)C(=O)c2cc(C#CCC3CCCC3)cnc2O[C@H]1CN(C)C(=O)c1cnccn1 ?
DENV2 CPE: 10; Xi reactivation: 1; FN deposit inh: -12; FGF22 binding: 0; ARNT TACC3 PPI: 3; SIRT5 inh: 24*

How did CC(C)(C)c1cc(NCCCn2ccnc2)n2ncc(-c3ccccc3)c2n1 do in these assays?
DENV2 CPE: -16; Xi reactivation: 0; FN deposit inh: 12; FGF22 binding: 0; ARNT TACC3 PPI: 12; SIRT5 inh: -2

How did COC(=O)c1c(N2C(=O)Nc3ccccc3N2O)sc(C)c1C do in these assays?
DENV2 CPE: -10; Xi reactivation: 0; FN deposit inh: -3; FGF22 binding: 43*; ARNT TACC3 PPI: -5; SIRT5 inh: 4

What do the screens show for `C[C@@H]1CN([C@@H](C)CO)C(=O)c2cccc(N(C)C)c2O[C@H]1CN(C)C(=O)Nc1cccc2ccccc12`?
DENV2 CPE: 2; Xi reactivation: -1; FN deposit inh: -4; FGF22 binding: 0; ARNT TACC3 PPI: 0; SIRT5 inh: 7

How did C[C@H](CO)N1C[C@H](C)[C@H](CN(C)C(=O)Cc2ccccc2)OCc2ccccc2-c2c(n(C)c3ccccc23)C1=O do in these assays?
Xi reactivation: 0; FN deposit inh: -1

What do the screens show for `O=C(O)c1ccccc1-c1ccccc1C(=O)Nc1ccc2oc(=O)c3ccccc3c2c1`?
DENV2 CPE: -6; Xi reactivation: 0; FN deposit inh: 6; SIRT5 inh: 0

Results for CCOc1nc(N2CCOCC2)nc(C)c1[N+](=O)[O-] ?
DENV2 CPE: 4; Xi reactivation: 0; FN deposit inh: 0; FGF22 binding: 44*; ARNT TACC3 PPI: 7; SIRT5 inh: 0

How did CNCCCC1c2ccccc2C=Cc2ccccc21 do in these assays?
DENV2 CPE: 26*; Xi reactivation: 0; FN deposit inh: -4; FGF22 binding: 0; ARNT TACC3 PPI: 9; SIRT5 inh: -6

What do the screens show for `Cc1cccc(Oc2nccc(C(F)(F)F)c2C(=O)Nc2ccc(F)cc2F)c1`?
DENV2 CPE: 32*; Xi reactivation: 0; FN deposit inh: 10; ARNT TACC3 PPI: -4; SIRT5 inh: -2
